Test results from ChEMBL document CHEMBL2311435, “Development of 18F-labeled picolinamide probes for PET imaging of malignant melanoma” (J Med Chem, 2013).

What was measured:
[1] = tested on: Intestine; experiment: Biodistribution in intestine of C57BL/6 mouse xenografted with mouse B16F10 cells at 3.7 MBq, iv after 1 hr by gamma-scintillation counting analysis; assay type: ADME, organism-based, B16-F10; settings: in vivo
How it was run: (§1)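 1.0 × 10^6 B16F10 cells in PBS injected subcutaneously into the right shoulder of C57BL/6 mice, grown to 0.5 cm (~10 day). Tail-vein injection of about 3.7 MBq (100 μCi) 18F probe in PBS (0.1 M, pH 7.4). Killed at 1.0 or 2.0 h p.i. (n = 4 per group). Tissues excised, weighed and gamma-counted; uptake expressed as %ID/g, mean ± SD.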

[2] = tested on: Brain; experiment: Biodistribution in brain of C57BL/6 mouse xenografted with mouse B16F10 cells at 3.7 MBq, iv after 1 hr by gamma-scintillation counting analysis; assay type: ADME, organism-based, B16-F10; settings: in vivo; how it was run: as §1
[3] = tested on: Spleen; experiment: Biodistribution in spleen of C57BL/6 mouse xenografted with mouse B16F10 cells at 3.7 MBq, iv after 1 hr by gamma-scintillation counting analysis; assay type: ADME, organism-based, B16-F10; settings: in vivo; how it was run: as §1
[4] = tested on: Pancreas; experiment: Biodistribution in pancreas of C57BL/6 mouse xenografted with mouse B16F10 cells at 3.7 MBq, iv after 1 hr by gamma-scintillation counting analysis; assay type: ADME, organism-based, B16-F10; settings: in vivo; how it was run: as §1
[5] = tested on: Mus musculus; experiment: Biodistribution in lungs of C57BL/6 mouse xenografted with mouse B16F10 cells at 3.7 MBq, iv after 1 hr by gamma-scintillation counting analysis; assay type: ADME, organism-based, Lung, B16-F10; settings: in vivo; how it was run: as §1
[6] = tested on: Blood; experiment: Biodistribution in blood of C57BL/6 mouse xenografted with mouse B16F10 cells at 3.7 MBq, iv after 1 hr by gamma-scintillation counting analysis; assay type: ADME, organism-based, B16-F10; settings: in vivo; how it was run: as §1
[7] = Drug uptake in tumor of C57BL/6 mouse xenografted with mouse B16F10 cells at 3.7 MBq, iv after 2 hrs by PET imaging analysis; assay type: ADME, organism-based, Neoplasm, B16-F10; settings: in vivo
How it was run: (§2)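 Static small-animal PET at 0.5, 1 and 2 h after tail-vein injection of ~3.7 MBq (100 μCi) into B16F10-bearing C57BL/6 mice (n = 4 per probe). Isoflurane anesthesia, 5% induction and 2% maintenance in O2. Decay-corrected images. ROI-derived %ID/g assumes 1 g/ml density, without attenuation correction. Mean ± SD.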

[8] = Drug uptake in tumor of C57BL/6 mouse xenografted with mouse B16F10 cells at 3.7 MBq, iv after 1 hr by PET imaging analysis; assay type: ADME, organism-based, Neoplasm, B16-F10; settings: in vivo; how it was run: as §2
[9] = tested on: Kidney; experiment: Drug uptake in kidney of C57BL/6 mouse xenografted with mouse B16F10 cells at 3.7 MBq, iv after 5 mins by PET imaging analysis; assay type: ADME, organism-based, B16-F10; settings: in vivo
How it was run: (§3)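 Dynamic small-animal PET in B16F10 tumor-bearing mice (n = 4) after tail-vein injection of ~3.7 MBq (100 μCi). Scanning began ~2.0 min post-injection and ran 35 min (6×20 s, 8×60 s, 10×150 s; 24 frames). ROI counts converted to %ID/g assuming 1 g/ml tissue density. No attenuation correction.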

[10] = tested on: Kidney; experiment: Drug uptake in kidney of C57BL/6 mouse xenografted with mouse B16F10 cells at 3.7 MBq, iv after 35 mins by PET imaging analysis; assay type: ADME, organism-based, B16-F10; settings: in vivo; how it was run: as §3
[11] = Drug uptake in tumor of C57BL/6 mouse xenografted with mouse B16F10 cells at 3.7 MBq, iv after 35 mins by PET imaging analysis; assay type: ADME, organism-based, Neoplasm, B16-F10; settings: in vivo; how it was run: as §3
[12] = tested on: Nucleic Acid; experiment: Ratio of drug uptake in tumor to lungs of C57BL/6 mouse xenografted with mouse B16F10 cells at 3.7 MBq, iv after 2 hrs by gamma-scintillation counting analysis; assay type: ADME, organism-based, B16-F10; settings: in vivo
How it was run: (§4)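 Same subcutaneous B16F10 model and tail-vein dose of about 3.7 MBq (100 μCi), n = 4 per group. Dissection at 1 or 2 h p.i. Gamma-counter %ID/g of tumor divided by that of blood, lung, liver or muscle, given as mean ± SD.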

[13] = tested on: Nucleic Acid; experiment: Ratio of drug uptake in tumor to blood of C57BL/6 mouse xenografted with mouse B16F10 cells at 3.7 MBq, iv after 2 hrs by gamma-scintillation counting analysis; assay type: ADME, organism-based, B16-F10; settings: tumour; how it was run: as §4
[14] = tested on: Nucleic Acid; experiment: Ratio of drug uptake in tumor to muscle of C57BL/6 mouse xenografted with mouse B16F10 cells at 3.7 MBq, iv after 1 hr by gamma-scintillation counting analysis; assay type: ADME, organism-based, B16-F10; settings: in vivo; how it was run: as §4
[15] = tested on: Nucleic Acid; experiment: Ratio of drug uptake in tumor to liver of C57BL/6 mouse xenografted with mouse B16F10 cells at 3.7 MBq, iv after 1 hr by gamma-scintillation counting analysis; assay type: ADME, organism-based, B16-F10; settings: in vivo; how it was run: as §4
[16] = tested on: Nucleic Acid; experiment: Ratio of drug uptake in tumor to lungs of C57BL/6 mouse xenografted with mouse B16F10 cells at 3.7 MBq, iv after 1 hr by gamma-scintillation counting analysis; assay type: ADME, organism-based, B16-F10; settings: in vivo; how it was run: as §4
[17] = tested on: Nucleic Acid; experiment: Ratio of drug uptake in tumor to blood of C57BL/6 mouse xenografted with mouse B16F10 cells at 3.7 MBq, iv after 1 hr by gamma-scintillation counting analysis; assay type: ADME, organism-based, B16-F10; settings: tumour; how it was run: as §4
[18] = tested on: Bone; experiment: Biodistribution in bone of C57BL/6 mouse xenografted with mouse B16F10 cells at 3.7 MBq, iv after 2 hrs by gamma-scintillation counting analysis; assay type: ADME, organism-based, Bone element, B16-F10; settings: in vivo; how it was run: as §1
[19] = tested on: Muscle tissue; experiment: Biodistribution in muscle of C57BL/6 mouse xenografted with mouse B16F10 cells at 3.7 MBq, iv after 2 hrs by gamma-scintillation counting analysis; assay type: ADME, organism-based, B16-F10; settings: in vivo; how it was run: as §1
[20] = tested on: Zone of skin; experiment: Biodistribution in skin of C57BL/6 mouse xenografted with mouse B16F10 cells at 3.7 MBq, iv after 2 hrs by gamma-scintillation counting analysis; assay type: ADME, organism-based, B16-F10; settings: in vivo; how it was run: as §1
[21] = tested on: Kidney; experiment: Biodistribution in kidney of C57BL/6 mouse xenografted with mouse B16F10 cells at 3.7 MBq, iv after 2 hrs by gamma-scintillation counting analysis; assay type: ADME, organism-based, B16-F10; settings: in vivo; how it was run: as §1
[22] = tested on: Intestine; experiment: Biodistribution in intestine of C57BL/6 mouse xenografted with mouse B16F10 cells at 3.7 MBq, iv after 2 hrs by gamma-scintillation counting analysis; assay type: ADME, organism-based, B16-F10; settings: in vivo; how it was run: as §1
[23] = tested on: Brain; experiment: Biodistribution in brain of C57BL/6 mouse xenografted with mouse B16F10 cells at 3.7 MBq, iv after 2 hrs by gamma-scintillation counting analysis; assay type: ADME, organism-based, B16-F10; settings: in vivo; how it was run: as §1
[24] = tested on: Pancreas; experiment: Biodistribution in pancreas of C57BL/6 mouse xenografted with mouse B16F10 cells at 3.7 MBq, iv after 2 hrs by gamma-scintillation counting analysis; assay type: ADME, organism-based, B16-F10; settings: in vivo; how it was run: as §1
[25] = tested on: Spleen; experiment: Biodistribution in spleen of C57BL/6 mouse xenografted with mouse B16F10 cells at 3.7 MBq, iv after 2 hrs by gamma-scintillation counting analysis; assay type: ADME, organism-based, B16-F10; settings: in vivo; how it was run: as §1
[26] = tested on: Liver; experiment: Biodistribution in liver of C57BL/6 mouse xenografted with mouse B16F10 cells at 3.7 MBq, iv after 2 hrs by gamma-scintillation counting analysis; assay type: ADME, organism-based, B16-F10; settings: in vivo; how it was run: as §1
[27] = tested on: Heart; experiment: Biodistribution in heart of C57BL/6 mouse xenografted with mouse B16F10 cells at 3.7 MBq, iv after 2 hrs by gamma-scintillation counting analysis; assay type: ADME, organism-based, B16-F10; settings: in vivo; how it was run: as §1
[28] = tested on: Blood; experiment: Biodistribution in blood of C57BL/6 mouse xenografted with mouse B16F10 cells at 3.7 MBq, iv after 2 hrs by gamma-scintillation counting analysis; assay type: ADME, organism-based, B16-F10; settings: in vivo; how it was run: as §1
[29] = tested on: Bone; experiment: Biodistribution in bone of C57BL/6 mouse xenografted with mouse B16F10 cells at 3.7 MBq, iv after 1 hr by gamma-scintillation counting analysis; assay type: ADME, organism-based, Bone element, B16-F10; settings: in vivo; how it was run: as §1
[30] = tested on: Zone of skin; experiment: Biodistribution in skin of C57BL/6 mouse xenografted with mouse B16F10 cells at 3.7 MBq, iv after 1 hr by gamma-scintillation counting analysis; assay type: ADME, organism-based, B16-F10; settings: in vivo; how it was run: as §1

Drug uptake [1]: 2.01 % ID/g
Drug uptake [2]: 1.28 % ID/g
Drug uptake [3]: 1.78 % ID/g
Drug uptake [4]: 1.61 % ID/g
Drug uptake [5]: 1.58 % ID/g
Drug uptake [6]: 0.42 % ID/g
Drug uptake [7]: 16.87 % ID/g
Drug uptake [8]: 16.61 % ID/g
Drug uptake [9]: 24.91 % ID/g
Drug uptake [10]: 9.44 % ID/g
Drug uptake [11]: 10.52 % ID/g
Ratio [12]: 24.92
Ratio [13]: 88.25
Ratio [14]: 13.84
Ratio [15]: 3.79
Ratio [16]: 9.94
Ratio [17]: 41.44
Drug uptake [18]: 1.72 % ID/g
Drug uptake [19]: 0.41 % ID/g
Drug uptake [20]: 0.68 % ID/g
Drug uptake [21]: 1.03 % ID/g
Drug uptake [22]: 0.88 % ID/g
Drug uptake [23]: 0.42 % ID/g
Drug uptake [24]: 0.61 % ID/g
Drug uptake [25]: 1.13 % ID/g
Drug uptake [26]: 3.32 % ID/g
Drug uptake [27]: 0.59 % ID/g
Drug uptake [28]: 0.19 % ID/g
Drug uptake [29]: 2.4 % ID/g
Drug uptake [30]: 1.3 % ID/g
SMILES: CCN(CC)CCNC(=O)c1ccc([18F])cn1
